pIC50: −log10 of the molar value. Active and inactive are the calls of the source. The calls are words filed in the database; no cut-off is given here.
Tests used:
Mus musculus = assay: Effective dose required for inhibition of locomotion/ataxia in mice administered intraperitoneally; assay type: functional; conditions: ip
How it was run: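 Male Swiss–Webster mice (20–30 g, unfasted), nine per dose in groups of three, dosed ip in 0.2% methocel (dose as parent compound) 1 h before testing. Ataxia was scored first on an inverted screen over 60 s as % of mice falling. […] ED50 from at least three doses.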

Rattus norvegicus [1] = species: Rattus norvegicus; assay: Compound was tested for its potential to produce clonic seizures in rats; + indicates compound is causing seizures; assay type: functional, organism-based
How it was run: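 Any sign of seizure marked the compound as seizure-causing; the outcome was not quantified.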

Rattus norvegicus [2] = species: Rattus norvegicus; assay: Effective dose required for inhibition of Sidman avoidance in rats; assay type: functional
How it was run: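 Mature male Long–Evans rats, trained on a modified Sidman avoidance schedule in lever-equipped operant chambers, were dosed orally and tested in 6-h sessions. Inhibition was expressed as % of each animal's own nondrug responding. At least three doses were given to four animals, with sessions at least 1 week apart. ED50 from nonlinear regression of dose–effect.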

[3] = molecular target: T1, Serotonin 2 (5-HT2) receptor (Rattus norvegicus, UniProt P30994+P08909+P14842); assay: Binding affinity towards 5-hydroxytryptamine 2 receptor using [3H]- spiroperidol; assay type: protein assay
How it was run: (§1)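 Serotonin-2 sites in rat cerebral cortex membranes (male Long-Evans, 150–250 g) with [3H]spiroperidol at 0.2 nM final. (+)-Butaclamol at 1.0 μM final was the reference. IC50 from four or five concentrations by nonlinear curve fitting.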

[4] = molecular target: Beta-1 adrenergic receptor (Rattus norvegicus, UniProt P18090); assay: Binding affinity against the beta-1 adrenergic receptor using [3H]- DHA
Sequence of Beta-1 adrenergic receptor (P18090 whole entry): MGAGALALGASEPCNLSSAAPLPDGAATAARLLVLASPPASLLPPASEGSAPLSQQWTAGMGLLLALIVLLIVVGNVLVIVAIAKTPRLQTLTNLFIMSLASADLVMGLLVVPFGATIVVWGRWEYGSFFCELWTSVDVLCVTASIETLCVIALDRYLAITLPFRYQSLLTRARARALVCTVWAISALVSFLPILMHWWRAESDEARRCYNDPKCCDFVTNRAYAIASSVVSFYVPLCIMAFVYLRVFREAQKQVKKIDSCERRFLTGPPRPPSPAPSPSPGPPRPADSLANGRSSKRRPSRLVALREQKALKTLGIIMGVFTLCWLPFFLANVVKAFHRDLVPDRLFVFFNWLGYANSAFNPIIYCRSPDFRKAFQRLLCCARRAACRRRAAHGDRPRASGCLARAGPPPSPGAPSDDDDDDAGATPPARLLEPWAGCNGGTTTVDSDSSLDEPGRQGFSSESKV
How it was run: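 β1 sites in rat cerebral cortex membranes (male Long-Evans, 150–250 g) with [3H]dihydroalprenolol at 0.5 nM final. (-)-Alprenolol at 1 μM final defined the reference. IC50 from four or five concentrations by nonlinear curve fit.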

[5] = molecular target: Beta-2 adrenergic receptor (Rattus norvegicus, UniProt P10608); assay: Binding affinity against the beta-2 adrenergic receptor using [3H]- DHA
Sequence of Beta-2 adrenergic receptor (P10608 whole entry): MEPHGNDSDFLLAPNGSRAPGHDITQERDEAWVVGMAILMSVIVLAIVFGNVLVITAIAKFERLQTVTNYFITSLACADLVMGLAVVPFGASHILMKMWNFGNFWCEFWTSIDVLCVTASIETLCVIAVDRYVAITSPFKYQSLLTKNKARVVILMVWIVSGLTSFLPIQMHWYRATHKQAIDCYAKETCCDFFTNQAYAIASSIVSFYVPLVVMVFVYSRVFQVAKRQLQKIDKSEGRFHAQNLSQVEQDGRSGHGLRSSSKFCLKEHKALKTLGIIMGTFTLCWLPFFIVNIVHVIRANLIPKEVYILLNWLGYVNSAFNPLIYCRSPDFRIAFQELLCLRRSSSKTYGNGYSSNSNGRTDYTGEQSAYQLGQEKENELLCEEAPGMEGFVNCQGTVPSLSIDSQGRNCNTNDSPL
How it was run: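 β2 sites in rat cerebellum membranes (male Long-Evans, 150–250 g) with [3H]dihydroalprenolol at 0.5 nM final. (-)-Alprenolol at 1 μM final defined the reference. IC50 from four or five concentrations by nonlinear curve fit.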

Canis familiaris = assay: Emesis test in dogs was determined when administered perorally; assay type: functional; conditions: Canis lupus familiaris, po; read-out: MED
How it was run: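 Fasted dogs (7–12 kg), normally three per dose, were dosed orally and observed hourly for up to 6 h for emesis and other autonomic or behavioural signs. The minimal effective dose was the lowest dose producing emesis in any animal.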

Rattus norvegicus [6] = assay: Compound was tested for serum prolactin assay method in rats at 10 mg/kg dose after peroral administration; assay type: functional; conditions: route oral
How it was run: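 Seven-week-old male Sprague–Dawley rats, five per group, were dosed orally and killed by decapitation 1 h later. Serum prolactin from trunk blood was measured by radioimmunoassay with [125I]-PRL and expressed as % of control (mean ± SEM).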

Rattus norvegicus [7] = assay: Compound was tested for its affect on the accumulation of the dopamine metabolite homovanillic acid (HAV) in the rat striatum at 8 mg/kg dose after peroral administration; assay type: functional; conditions: route oral
How it was run: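 Male Long–Evans rats were dosed orally and decapitated 2 h later. Striatal HVA was isolated on Sephadex G-10 and measured spectrofluorometrically, expressed as % control ± SEM.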

Adenosine receptor A1 = molecular target: T2, Adenosine receptor A1 (Rattus norvegicus, UniProt P25099); assay: Binding affinity towards rat brain adenosine A1 receptor using [3H]- CHA
T2 sequence (P25099 whole entry): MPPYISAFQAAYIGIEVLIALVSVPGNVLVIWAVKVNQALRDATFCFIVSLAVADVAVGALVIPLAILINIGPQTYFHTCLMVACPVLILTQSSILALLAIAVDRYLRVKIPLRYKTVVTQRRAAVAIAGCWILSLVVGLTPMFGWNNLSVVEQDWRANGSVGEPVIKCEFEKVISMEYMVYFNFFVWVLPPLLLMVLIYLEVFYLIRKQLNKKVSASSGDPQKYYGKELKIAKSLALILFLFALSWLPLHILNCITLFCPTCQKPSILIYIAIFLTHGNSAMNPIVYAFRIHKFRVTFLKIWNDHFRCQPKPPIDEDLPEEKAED
How it was run: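 Adenosine A1 binding in membranes of rat whole brain minus brain stem and cerebellum (male Long-Evans, 150–250 g), using [3H]-CHA at 1.0 nM final. Theophylline at 1 mM final was the reference. IC50 from four or five concentrations by nonlinear fit.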

[8] = molecular target: Dopamine receptor (Rattus norvegicus) (UniProt P25115+P19020+P30729+P18901+P61169); assay: Compound was tested for its effect on norepinephrine turnover in rat at dose of 10+/-250 mg/kg; assay type: functional, organism-based; conditions: in the assay text read “64+/-250 mg/kg” for “10+/-250 mg/kg”
How it was run: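 Male Long-Evans rats were given vehicle or agent ip 30 min before α-methyl-p-tyrosine (250 mg/kg) and killed 4 h after it. Brain NE and DA were isolated on Sephadex G-10 and measured spectrofluorometrically. Values are percent of vehicle-treated, with at least five determinations per value.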

[9] = molecular target: Muscarinic acetylcholine receptor; assay: Binding affinity against Muscarinic acetylcholine receptor in rat brain using [3H]- QNB; assay type: tissue-based
How it was run: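 Muscarinic sites in rat brain stem membranes (male Long-Evans, 150–250 g), labelled with [3H]quinuclidinyl benzilate at 0.03 nM final. Oxotremorine at 100 μM final served as the reference displacer. IC50 from four or five concentrations by nonlinear curve fitting.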

Rattus norvegicus [10] = assay: Suppression of conditional avoidance after peroral administration; assay type: functional; conditions: po
How it was run: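 Fasted male Wistar rats (150–250 g) were trained to jump to a platform at a buzzer to avoid grid shock (1.1 mA/s). After oral dosing they were tested every 20 min for 6 h over 19 trials, 10 rats per dose, each rat used once. Peak effect was the mean of the four consecutive trials with the largest effect, computed from response latency. ED50 read graphically from at least three doses.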

[11] = molecular target: T1, Serotonin 2 (5-HT2) receptor; assay: Binding affinity towards 5-hydroxytryptamine 2 receptor in rat brain using [3H]spiroperidol; assay type: tissue-based; how it was run: as §1
[12] = Inhibition of sidman avoidance in rats after peroral administration

Question: With `Cc1nn(C)c(N)c1C(=O)c1ccccc1F` as the compound, how does the ED50 (Mus musculus) read?
Answer: 8 mg/kg

Question: What about the Clonic seizures (Rattus norvegicus [1]) of the same compound?
Answer: Active

Question: What about the ED50 (Rattus norvegicus [2]) of the same compound?
Answer: 20 mg/kg

Question: Which IC50 [3] does the source give for `CCN(CC)CC(=O)Nc1c(C(=O)c2ccccc2F)c(C)nn1C` here?
Answer: > 10 µM

Question: And the pIC50 [4]?
Answer: < 5.00

Question: And the pIC50 [5]?
Answer: < 5.00

Question: And the minimal effective dose (Canis familiaris)?
Answer: 56 mg/kg

Question: What about the Control (Rattus norvegicus [6]) of the same compound?
Answer: 52.9%

Question: And the Control (Rattus norvegicus [7])?
Answer: 131.9%

Question: With `Cc1nn(C)c(NC(=O)CNCCCN2CCCCC2C)c1C(=O)c1ccccc1F` (stereo not given) as the compound, how does the pIC50 (Adenosine receptor A1) read?
Answer: < 5.00

Question: What about the Control [8] of the same compound?
Answer: 53.7%

Question: And the IC50 [9]?
Answer: > 10 µM

Question: And the ED50 (Rattus norvegicus [10])?
Answer: 43 mg/kg

Question: And the IC50 [11]?
Answer: > 10 µM

Question: And the ED50 [12]?
Answer: 21.3 mg/kg

Reference: ChEMBL document CHEMBL1123363, “(5-Amino-1,3-dimethyl-1H-pyrazol-4-yl)(2-fluorophenyl)methanones . A series of novel potential antipsychotic agents” (J Med Chem, 1986)
